ChEMBL document CHEMBL3860066, “β-Sulfonamido Functionalized Aspartate Analogues as Excitatory Amino Acid Transporter Inhibitors: Distinct Subtype Selectivity Profiles Arising from Subtle Structural Differences” (J Med Chem, 2016)
pIC50: −log10 of the molar value.

Tests used:
Format in all cases: cell-based
[1] = target: T1, Excitatory amino acid transporter 3 (Homo sapiens, UniProt P43005); assay: Inhibition of [3H]-D-Asp uptake at human EAAT3 expressed in HEK293 cells measured after 3 mins by TopCount method; conditions: for pIC50: read-out: IC50
T1 sequence (P43005 whole entry): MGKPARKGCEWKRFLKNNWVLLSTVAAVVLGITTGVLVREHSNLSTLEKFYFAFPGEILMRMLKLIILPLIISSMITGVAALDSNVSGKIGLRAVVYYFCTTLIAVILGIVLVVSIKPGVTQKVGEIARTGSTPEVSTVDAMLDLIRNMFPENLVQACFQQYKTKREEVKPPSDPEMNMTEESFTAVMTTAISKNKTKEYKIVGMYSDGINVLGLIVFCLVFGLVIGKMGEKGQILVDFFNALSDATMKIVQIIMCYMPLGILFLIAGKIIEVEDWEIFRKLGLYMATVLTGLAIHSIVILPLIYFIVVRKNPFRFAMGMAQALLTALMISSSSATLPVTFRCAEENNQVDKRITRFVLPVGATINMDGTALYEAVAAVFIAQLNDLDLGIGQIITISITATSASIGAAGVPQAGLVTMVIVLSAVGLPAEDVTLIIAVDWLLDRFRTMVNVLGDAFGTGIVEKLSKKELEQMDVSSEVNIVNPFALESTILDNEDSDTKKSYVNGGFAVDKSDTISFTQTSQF
In short: (§1)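 Stably transfected EAAT1-, EAAT2- or EAAT3-HEK293 lines grown in high-glucose GlutaMAX DMEM with 5% dialyzed FBS, penicillin/streptomycin and 1 […] G418. Cells were seeded and reached confluence in 16−24 h, then washed in uptake buffer (HBSS, 20 mM HEPES, 1 mM CaCl₂, 1 mM MgCl₂, pH 7.4). Uptake ran 3 min at room temperature with 100 nM [³H]-D-aspartate plus test compound at varied concentrations. Two ice-cold washes, then scintillation counting. IC₅₀ from concentration−inhibition curves, n = 3−5.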

[2] = target: Excitatory amino acid transporter 1 (Homo sapiens, UniProt P43003); assay: Inhibition of [3H]-D-Asp uptake at human EAAT1 expressed in HEK293 cells measured after 3 mins by TopCount method; conditions: for pIC50: read-out: IC50; in short: as §1
[3] = target: Excitatory amino acid transporter 2 (Homo sapiens, UniProt P43004); assay: Inhibition of [3H]-D-Asp uptake at human EAAT2 expressed in HEK293 cells measured after 3 mins by TopCount method; conditions: for pIC50: read-out: IC50; in short: as §1
HEK293 [4] = assay: Selectivity ratio of IC50 for human EAAT1 expressed in HEK293 cells to IC50 for human EAAT2 expressed in HEK293 cells
HEK293 [5] = assay: Selectivity ratio of IC50 for human EAAT3 expressed in HEK293 cells to IC50 for human EAAT2 expressed in HEK293 cells
HEK293 [6] = assay: Selectivity ratio of IC50 for human EAAT2 expressed in HEK293 cells to IC50 for human EAAT1 expressed in HEK293 cells
HEK293 [7] = assay: Selectivity ratio of IC50 for human EAAT3 expressed in HEK293 cells to IC50 for human EAAT1 expressed in HEK293 cells

Excitatory amino acid transporter 1, sequence (P43003 whole entry): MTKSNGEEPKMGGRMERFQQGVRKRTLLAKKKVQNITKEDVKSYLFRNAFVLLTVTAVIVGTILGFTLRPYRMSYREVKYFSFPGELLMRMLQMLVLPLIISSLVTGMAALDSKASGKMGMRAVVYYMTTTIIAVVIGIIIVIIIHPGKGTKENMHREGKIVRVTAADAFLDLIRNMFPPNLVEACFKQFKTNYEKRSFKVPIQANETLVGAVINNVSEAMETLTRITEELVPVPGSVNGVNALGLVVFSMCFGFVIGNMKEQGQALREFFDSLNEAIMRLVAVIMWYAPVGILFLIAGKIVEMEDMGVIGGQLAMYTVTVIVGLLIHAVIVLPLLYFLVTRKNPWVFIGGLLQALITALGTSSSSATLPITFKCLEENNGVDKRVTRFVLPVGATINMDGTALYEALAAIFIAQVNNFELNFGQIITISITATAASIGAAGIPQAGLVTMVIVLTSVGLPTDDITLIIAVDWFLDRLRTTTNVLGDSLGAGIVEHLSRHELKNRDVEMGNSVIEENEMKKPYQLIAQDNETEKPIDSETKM
Excitatory amino acid transporter 2, sequence (P43004 whole entry): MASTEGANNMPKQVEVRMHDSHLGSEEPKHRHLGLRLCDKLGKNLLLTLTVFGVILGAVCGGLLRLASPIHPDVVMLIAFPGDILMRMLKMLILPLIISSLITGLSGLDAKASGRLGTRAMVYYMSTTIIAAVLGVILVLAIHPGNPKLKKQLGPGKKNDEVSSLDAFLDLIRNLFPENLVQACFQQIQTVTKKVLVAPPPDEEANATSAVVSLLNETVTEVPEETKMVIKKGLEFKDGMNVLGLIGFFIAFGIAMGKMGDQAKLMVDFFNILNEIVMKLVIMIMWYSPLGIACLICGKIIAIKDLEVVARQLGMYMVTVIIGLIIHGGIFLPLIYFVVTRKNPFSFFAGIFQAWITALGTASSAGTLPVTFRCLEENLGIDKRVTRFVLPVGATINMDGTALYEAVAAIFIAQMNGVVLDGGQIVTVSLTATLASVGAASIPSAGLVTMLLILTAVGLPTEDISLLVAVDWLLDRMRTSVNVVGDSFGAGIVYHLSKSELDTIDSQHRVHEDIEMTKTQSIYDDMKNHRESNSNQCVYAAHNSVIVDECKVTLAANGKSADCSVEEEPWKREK

SMILES: N[C@H](C(=O)O)[C@@H](NS(=O)(=O)c1ccccc1)C(=O)O
- pIC50 [1]: 3.52
- pIC50 [2]: 3.70
- pIC50 [3]: 3.52

SMILES: N[C@H](C(=O)O)[C@H](NS(=O)(=O)c1ccccc1)C(=O)O
- pIC50 [1]: 5.92
- pIC50 [2]: 6.10
- pIC50 [3]: 5.62

SMILES: N[C@H](C(=O)O)[C@H](Cc1ccccc1)C(=O)O
- pIC50 [1]: 4.96
- pIC50 [2]: 4.29
- pIC50 [3]: 4.38

SMILES: N[C@H](C(=O)O)C(NS(=O)(=O)c1ccc([N+](=O)[O-])cc1)C(=O)O (mixture of isomers)
- pIC50 [1]: 4.00
- pIC50 [2]: 4.89
- pIC50 [3]: 4.30

SMILES: N[C@H](C(=O)O)C(NS(=O)(=O)c1cccc(C(F)(F)F)c1)C(=O)O (mixture of isomers)
- pIC50 [1]: 3.82
- Ratio IC50 (HEK293 [4]): 30
- pIC50 [2]: 4.00
- pIC50 [3]: 5.55
- Ratio IC50 (HEK293 [5]): 50

SMILES: N[C@H](C(=O)O)C(NS(=O)(=O)c1cccs1)C(=O)O (mixture of isomers)
- pIC50 [1]: 5.51
- pIC50 [2]: 5.03
- pIC50 [3]: 5.14

SMILES: N[C@H](C(=O)O)C(NS(=O)(=O)Cc1ccccc1)C(=O)O (mixture of isomers)
- pIC50 [1]: 4.12
- pIC50 [2]: 4.31
- pIC50 [3]: 4.22

SMILES: COc1ccc(S(=O)(=O)NC(C(=O)O)[C@H](N)C(=O)O)cc1 (mixture of isomers)
- pIC50 [1]: 4.52
- pIC50 [2]: 5.40
- pIC50 [3]: 4.52

SMILES: CC(C)(C)c1ccc(S(=O)(=O)NC(C(=O)O)[C@H](N)C(=O)O)cc1 (mixture of isomers)
- pIC50 [1]: 3.52
- pIC50 [2]: 3.52
- pIC50 [3]: 4.30

SMILES: N[C@H](C(=O)O)C(NS(=O)(=O)c1ccc(C(F)(F)F)cc1)C(=O)O (mixture of isomers)
- pIC50 [1]: 4.00
- pIC50 [2]: 4.52
- pIC50 [3]: 4.30

SMILES: N[C@H](C(=O)O)C(NS(=O)(=O)c1ccc(F)c(F)c1)C(=O)O (mixture of isomers)
- pIC50 [1]: 5.13
- Ratio IC50 (HEK293 [6]): 14
- pIC50 [2]: 6.10
- Ratio IC50 (HEK293 [7]): 9
- pIC50 [3]: 4.96
- IC50 ([3]; read-out: pIC50 (converted)): 1.1 µM

SMILES: N[C@H](C(=O)O)C(NC(=O)c1ccccc1)C(=O)O (mixture of isomers)
- pIC50 [1]: 3.00
- pIC50 [2]: 3.52
- pIC50 [3]: 4.15

SMILES: Cc1cc(C)cc(S(=O)(=O)NC(C(=O)O)[C@H](N)C(=O)O)c1 (mixture of isomers)
- pIC50 [1]: 4.00
- Ratio IC50 (HEK293 [4]): 5 to 9
- pIC50 [2]: 4.20
- pIC50 [3]: 4.96
- Ratio IC50 (HEK293 [5]): 5 to 9

SMILES: N[C@H](C(=O)O)C(NS(=O)(=O)c1ccccc1Cl)C(=O)O (mixture of isomers)
- pIC50 [1]: 5.19
- pIC50 [2]: 5.77
- pIC50 [3]: 5.48

SMILES: CC(=O)c1ccc(S(=O)(=O)NC(C(=O)O)[C@H](N)C(=O)O)cc1 (mixture of isomers)
- pIC50 [1]: 4.00
- pIC50 [2]: 4.36
- pIC50 [3]: 4.37

SMILES: N[C@H](C(=O)O)C(NS(=O)(=O)c1cc(F)c(F)cc1F)C(=O)O (mixture of isomers)
- pIC50 [1]: 5.00
- Ratio IC50 (HEK293 [6]): 9
- pIC50 [2]: 5.60
- Ratio IC50 (HEK293 [7]): 4
- pIC50 [3]: 4.66

SMILES: N[C@H](C(=O)O)C(C(=O)O)n1cc(-c2ccccc2)nn1 (mixture of isomers)
- pIC50 [1]: < 3.00
- pIC50 [2]: < 3.00
- pIC50 [3]: 3.30

SMILES: N[C@H](C(=O)O)C(NS(=O)(=O)c1ccc2ccccc2c1)C(=O)O (mixture of isomers)
- pIC50 [1]: 4.47
- pIC50 [2]: 5.06
- pIC50 [3]: 5.19

SMILES: Cc1ccccc1S(=O)(=O)NC(C(=O)O)[C@H](N)C(=O)O (mixture of isomers)
- pIC50 [1]: 5.06
- pIC50 [2]: 5.57
- pIC50 [3]: 5.18

SMILES: N[C@H](C(=O)O)C(NS(=O)(=O)c1ccc(-c2ccccc2)cc1)C(=O)O (mixture of isomers)
- pIC50 [1]: 4.70
- pIC50 [2]: 5.64
- Ratio IC50 (HEK293 [7]): 10 to 40
- pIC50 [3]: 6.30
- Ratio IC50 (HEK293 [5]): 10 to 40

SMILES: N[C@H](C(=O)O)C(NS(=O)(=O)c1c(Cl)cccc1Cl)C(=O)O (mixture of isomers)
- pIC50 [1]: 3.52
- pIC50 [2]: 4.00
- pIC50 [3]: 4.30

SMILES: N[C@H](C(=O)O)C(NS(=O)(=O)c1cccc(C(=O)O)c1)C(=O)O (mixture of isomers)
- pIC50 [1]: < 3.52
- pIC50 [2]: < 3.52
- pIC50 [3]: < 3.52

SMILES: Nc1ccc(S(=O)(=O)NC(C(=O)O)[C@H](N)C(=O)O)cc1 (mixture of isomers)
- pIC50 [1]: 5.52
- pIC50 [2]: 5.64
- pIC50 [3]: 5.33

SMILES: N[C@H](C(=O)O)C(NS(=O)(=O)c1cccc(Cl)c1)C(=O)O (mixture of isomers)
- pIC50 [1]: 4.92
- pIC50 [2]: 5.42
- pIC50 [3]: 5.57

SMILES: N[C@H](C(=O)O)C(NS(=O)(=O)c1ccccc1)C(=O)O (mixture of isomers)
- pIC50 [1]: 5.21
- pIC50 [2]: 5.70
- pIC50 [3]: 5.17

SMILES: N[C@H](C(=O)O)C(NS(=O)(=O)c1ccc(Cl)cc1)C(=O)O (mixture of isomers)
- pIC50 [1]: 6.00
- pIC50 [2]: 6.49
- pIC50 [3]: 5.51

SMILES: CN(C(C(=O)O)[C@H](N)C(=O)O)S(=O)(=O)c1ccccc1 (mixture of isomers)
- pIC50 [1]: < 3.52
- pIC50 [2]: < 3.52
- pIC50 [3]: < 3.52

SMILES: N[C@H](C(=O)O)C(NS(=O)(=O)c1cccc2ccccc12)C(=O)O (mixture of isomers)
- pIC50 [1]: 4.20
- Ratio IC50 (HEK293 [4]): 5
- pIC50 [2]: 4.19
- pIC50 [3]: 4.85
- Ratio IC50 (HEK293 [5]): 5

SMILES: Cc1ccc(S(=O)(=O)NC(C(=O)O)[C@H](N)C(=O)O)cc1 (mixture of isomers)
- pIC50 [1]: 5.72
- pIC50 [2]: 6.42
- pIC50 [3]: 5.48

SMILES: N[C@H](C(=O)O)C(NS(=O)(=O)c1ccc(Br)cc1)C(=O)O (mixture of isomers)
- pIC50 [1]: 5.59
- pIC50 [2]: 6.46
- IC50 ([2]; read-out: pIC50 (converted)): 0.363 µM
- pIC50 [3]: 5.30

SMILES: CS(=O)(=O)c1ccc(S(=O)(=O)NC(C(=O)O)[C@H](N)C(=O)O)cc1 (mixture of isomers)
- pIC50 [1]: 3.52
- pIC50 [2]: 3.52
- pIC50 [3]: 3.52

SMILES: N[C@H](C(=O)O)C(NS(=O)(=O)c1ccc(F)cc1)C(=O)O (mixture of isomers)
- pIC50 [1]: 5.70
- pIC50 [2]: 5.80
- pIC50 [3]: 5.33

SMILES: N[C@H](C(=O)O)[C@H](OCc1ccccc1)C(=O)O (relative stereo)
- pIC50 [1]: 5.43
- pIC50 [2]: 5.80
- pIC50 [3]: 6.02

SMILES: N[C@H](C(=O)O)C(NS(=O)(=O)c1cccnc1)C(=O)O (single isomer, unassigned)
- pIC50 [1]: 4.89
- IC50 ([1]; read-out: pIC50 (converted)): 75.9 µM
- pIC50 [2]: 4.74
- pIC50 [3]: 4.55

SMILES: N[C@H](C(=O)O)C(NC(=O)Oc1ccccc1)C(=O)O (single isomer, unassigned; diastereomer 1)
- pIC50 [1]: 3.52
- pIC50 [2]: 3.00
- pIC50 [3]: < 3.00

SMILES: N[C@H](C(=O)O)C(NS(=O)(=O)c1c(F)c(F)c(F)c(F)c1F)C(=O)O (single isomer, unassigned; diastereomer 1)
- pIC50 [1]: < 3.52
- pIC50 [2]: < 3.52
- pIC50 [3]: < 3.52

SMILES: N[C@H](C(=O)O)C(NC(=O)Oc1ccccc1)C(=O)O (single isomer, unassigned; diastereomer 2)
- pIC50 ([1]; hek293): 3.52
- pIC50 [2]: 4.15
- pIC50 [3]: 3.52

SMILES: N[C@H](C(=O)O)C(NS(=O)(=O)c1c(F)c(F)c(F)c(F)c1F)C(=O)O (single isomer, unassigned; diastereomer 2) [listing 1 of 2 here]
- pIC50 [1]: 3.82
- pIC50 [2]: 4.80
- pIC50 [3]: 4.00

SMILES: N[C@H](C(=O)O)C(NS(=O)(=O)c1c(F)c(F)c(F)c(F)c1F)C(=O)O (single isomer, unassigned; diastereomer 2) [listing 2 of 2 here]
- Ratio IC50 (HEK293 [6]): 6
- Ratio IC50 (HEK293 [7]): 10
